From PMC8075810 (Cell Chemical Biology, 2021)

Key:
SCoV2 [1] = assay: SCoV2 replication in hACE2-HeLa cells, NP western blot; type: cell-based, SARS-CoV2 (SZ02); conditions: 5 μM, 48 h
[2] = test system: 10 DUBs or DUB-like proteases, including USP14 and OTUB1; assay: Inhibitor specificity assay; type: biochemical, Human; conditions: 19 at 10 μM, Ub-Rho substrate
[3] = test system: NF-κB activation perturbed by SCoV2 PLpro; assay: NF-κB activity luciferase-reporting assay; type: cell-based, Human
hACE2-HeLa cells = assay: Cytotoxicity, CellTiter-Glo viability assay; type: cell-based, Human; conditions: 10 μM, 72 h
In short: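 hACE2-HeLa cells grown in DMEM with 10% FBS and penicillin-streptomycin at 37°C, 5% CO2, and passaged before confluency. 2 x 10^3 cells/well were seeded in 384-well format and exposed to test compound at a range of concentrations for 72 h. Viability was read by CellTiter-Glo luminescence.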

[4] = Metabolic stability in mouse liver microsomes; type: in vitro ADME
In short: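 It was then split into 7 aliquots, each given NADPH (3 mM solution added) or PBS alone and incubated at 37°C. Samples were diluted 1:1 with water and analysed by LC-MS.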

[5] = Stability in mouse plasma; type: in vitro ADME
SCoV2 [6] = conditions: hACE2-HeLa cells
SCoV2 [7] = assay: microbe, parasite or virus in culture; conditions: Severe acute respiratory syndrome coronavirus 2, read-out: IC50 (inhibition of SCoV2 replication)

Compound	NP level in infected hACE2-HeLa cells (SCoV2 [1])	inhibition of DUBs or DUB-like proteases [2]	recovery of NF-κB activation level [3]	cytotoxicity (in words) (hACE2-HeLa cells)	half-life at 1 μM [4] [min]	half-life at 8.35 μM [5] [min]	therapeutic index (CC50/IC50) (SCoV2 [6])	inhibition of SCoV2 replication (in words) (SCoV2 [6]; spike immunostaining)	IC50 (SCoV2 [7]) [nM]
C[C@H](c1cccc2ccccc12)N1CCC(C(=O)NCc2cccc(F)c2)CC1 [Inhibitor 11, (R)-N-(3-fluorobenzyl)-1-(1-(naphthalen-1-yl)ethyl)piperidine-4-carboxamide]	strongest								
C[C@H](c1cccc2ccccc12)N1CCC(C(=O)NCc2cc(F)cc(NC(=O)N3CCN(C)CC3)c2)CC1 [Inhibitor 19, (R)-N-(3-fluoro-5-((1-(1-(naphthalen-1-yl)ethyl)piperidine-4-carboxamido)methyl)phenyl)-4-methylpiperazine-1-carboxamide]		none of these 10 proteases were significantly inhibited	significantly recover	neither 17 nor 19 showed detectable cytotoxicity	28	> 120	over 55	significantly inhibit SCoV2 replication even at 400 nM	182
